Experimental data published in ChEMBL document CHEMBL1155805 (J Med Chem, 2008).

Columns and labels:
[1] = species: Rattus norvegicus; assay: Ratio of Ki for adrenergic receptor alpha1 to Ki for 5HT1A receptor in CRL:CD(SD)BR-COBS rat brain
[2] = target: T1, 5-hydroxytryptamine receptor 1A (Rattus norvegicus, UniProt P19327); assay: Displacement of [3H]8-OH-DPAT from 5HT1A receptor in CRL:CD(SD)BR-COBS rat hippocampus; assay type: tissue-based
T1 sequence (P19327 whole entry): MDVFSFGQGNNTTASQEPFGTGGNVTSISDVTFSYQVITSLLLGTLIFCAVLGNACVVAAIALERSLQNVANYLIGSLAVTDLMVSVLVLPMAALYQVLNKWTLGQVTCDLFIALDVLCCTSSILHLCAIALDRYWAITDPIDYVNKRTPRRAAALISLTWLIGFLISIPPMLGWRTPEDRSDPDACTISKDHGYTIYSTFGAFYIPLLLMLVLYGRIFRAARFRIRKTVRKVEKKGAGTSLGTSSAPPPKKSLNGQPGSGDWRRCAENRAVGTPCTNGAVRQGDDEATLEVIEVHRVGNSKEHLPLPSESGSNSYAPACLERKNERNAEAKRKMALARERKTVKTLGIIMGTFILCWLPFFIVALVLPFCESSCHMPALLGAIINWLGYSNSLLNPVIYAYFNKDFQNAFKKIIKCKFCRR
Procedure, shortened: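 Rat hippocampus homogenized in 50 mM Tris·HCl pH 7.4, spun at 50000g, warmed 10 min at 37 °C, washed, then resuspended in 50 mM Tris·HCl pH 7.7 with 10 µM pargyline and 4 mM CaCl2. Incubation used 1 nM [3H]8-OH-DPAT for 30 min at 25 °C. Nonspecific binding was defined with 10 µM 5-HT. Separation was by filtration. Ki is the mean ± SD of three experiments.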

[3] = Displacement of [3H]prazosin from adrenergic receptor alpha1 in CRL:CD(SD)BR-COBS rat brain cortex
Procedure, shortened: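 Cortical membranes were washed (50000g, 10 min at 37 °C) and suspended in 50 mM Tris·HCl pH 7.7 with 10 µM pargyline and 0.1% ascorbic acid. Incubation used 0.2 nM [3H]prazosin for 30 min at 25 °C. Nonspecific binding was defined with 3 µM phentolamine. Filtration was used. Ki is the mean ± SD of three experiments.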

[4] = target: T1, 5-hydroxytryptamine receptor 1A; assay: Antagonist activity at 5HT1A receptor in CRL:CD(SD)BR-COBS rat hippocampus assessed as inhibition of 5-hydroxytryptamine-induced increase in [35S]GTPgammaS binding; assay type: functional, tissue-based
Procedure, shortened: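 Hippocampal membranes (rat, 200 µg protein/sample) were prepared as for 5-HT1A binding. Antagonists were tested at several concentrations with 10 µM 5-HT: 20 min preincubation at 37 °C, then 45 min at 37 °C with 0.1 nM [35S]GTPγS. Nonspecific binding was set with 10 µM GTPγS, followed by filtration. IC50 was fitted and converted to Ki by Cheng–Prusoff. Mean ± SD of three experiments.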

[5] = target: 5-hydroxytryptamine receptor 2A (Rattus norvegicus, UniProt P14842); assay: Displacement of [3H]ketanserin from 5HT2A receptor in CRL:CD(SD)BR-COBS rat brain cortex
5-hydroxytryptamine receptor 2A, sequence (P14842 whole entry): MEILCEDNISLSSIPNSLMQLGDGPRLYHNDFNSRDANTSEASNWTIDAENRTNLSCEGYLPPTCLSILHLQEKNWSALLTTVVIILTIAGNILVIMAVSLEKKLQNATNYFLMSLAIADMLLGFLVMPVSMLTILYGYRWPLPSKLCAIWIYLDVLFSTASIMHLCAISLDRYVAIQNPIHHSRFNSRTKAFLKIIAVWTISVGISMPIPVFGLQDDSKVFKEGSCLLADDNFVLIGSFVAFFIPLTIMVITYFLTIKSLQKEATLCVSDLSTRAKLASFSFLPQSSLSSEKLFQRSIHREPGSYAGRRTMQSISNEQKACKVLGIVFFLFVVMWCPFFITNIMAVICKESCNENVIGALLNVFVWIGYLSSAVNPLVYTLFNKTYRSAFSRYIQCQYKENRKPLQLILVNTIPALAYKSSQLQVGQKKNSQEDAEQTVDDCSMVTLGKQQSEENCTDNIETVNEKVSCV
Procedure, shortened: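 Cortex homogenate was washed, including 10 min at 37 °C, and resuspended in 50 mM Tris·HCl pH 7.7. Incubation used 0.35 nM [3H]ketanserin for 15 min at 37 °C. Nonspecific binding was defined with 1 µM methysergide. Filtration was used. Ki is the mean ± SD of three experiments.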

[6] = target: D(1A) dopamine receptor (Rattus norvegicus, UniProt P18901); assay: Displacement of [3H]SCH23390 from dopamine D1 receptor in CRL:CD(SD)BR-COBS rat brain striatum
D(1A) dopamine receptor, sequence (P18901 whole entry): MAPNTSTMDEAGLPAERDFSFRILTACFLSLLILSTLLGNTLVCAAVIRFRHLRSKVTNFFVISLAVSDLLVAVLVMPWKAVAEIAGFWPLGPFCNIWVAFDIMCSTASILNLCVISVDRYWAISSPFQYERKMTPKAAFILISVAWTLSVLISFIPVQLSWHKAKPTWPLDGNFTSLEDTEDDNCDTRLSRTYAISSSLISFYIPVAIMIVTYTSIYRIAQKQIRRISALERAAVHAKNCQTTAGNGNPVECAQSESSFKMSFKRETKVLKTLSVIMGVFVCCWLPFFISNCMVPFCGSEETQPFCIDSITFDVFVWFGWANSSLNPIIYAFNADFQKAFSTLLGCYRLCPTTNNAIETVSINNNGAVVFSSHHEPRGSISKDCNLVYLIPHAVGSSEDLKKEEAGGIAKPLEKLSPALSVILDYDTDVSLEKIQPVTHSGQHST
Procedure, shortened: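 Striatal membranes were washed (50000g spins, 10 min at 37 °C), then held in 50 mM Tris·HCl pH 7.4 with 10 µM pargyline, 120 mM NaCl, 5 mM KCl, 2 mM CaCl2, 1 mM MgCl2 and 0.1% ascorbic acid. Incubation used 0.4 nM [3H]SCH23390 for 15 min at 25 °C. Nonspecific binding was defined with 10 µM (-)-cis-flupentixol. Filtration was used. Ki is the mean ± SD of three experiments.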

[7] = target: D(2) dopamine receptor (Rattus norvegicus, UniProt P61169); assay: Displacement of [3H]spiperone from dopamine D2 receptor in CRL:CD(SD)BR-COBS rat brain striatum
D(2) dopamine receptor, sequence (P61169 whole entry): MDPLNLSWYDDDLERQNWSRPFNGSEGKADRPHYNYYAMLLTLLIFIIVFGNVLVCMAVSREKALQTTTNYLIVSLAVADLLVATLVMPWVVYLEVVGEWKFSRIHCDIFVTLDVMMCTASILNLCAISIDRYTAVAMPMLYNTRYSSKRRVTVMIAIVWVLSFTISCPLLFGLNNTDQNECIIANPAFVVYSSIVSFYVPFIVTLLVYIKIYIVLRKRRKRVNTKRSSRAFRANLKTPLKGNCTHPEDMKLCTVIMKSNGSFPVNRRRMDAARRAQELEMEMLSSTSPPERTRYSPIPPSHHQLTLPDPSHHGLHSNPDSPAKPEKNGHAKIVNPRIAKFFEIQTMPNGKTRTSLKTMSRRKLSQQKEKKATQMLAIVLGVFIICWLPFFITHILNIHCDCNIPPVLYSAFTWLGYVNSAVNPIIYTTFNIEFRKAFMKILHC

[8] = target: T2, 5-hydroxytryptamine receptor 1A (Rattus norvegicus) (UniProt P19327); assay: Agonist activity at 5HT1A receptor in CRL:CD(SD)BR-COBS rat hippocampus assessed as increase in [35S]GTPgammaS binding relative to 5-hydroxytryptamine; assay type: functional, tissue-based
T2 sequence (whole entry): T1 sequence (P19327 whole entry)
Procedure, shortened: (§1)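 Rat hippocampal membranes (200 µg protein/sample), washed in 50 mM Tris·HCl and resuspended in pH 7.7 Tris with 10 µM pargyline and 4 mM CaCl2. Graded drug concentrations were applied, with 20 min preincubation at 37 °C, then 45 min at 37 °C with 0.1 nM [35S]GTPγS. Nonspecific binding was set with 10 µM GTPγS, followed by GF/B filtration. EC50 and Emax (vs 5-HT) came from curve fitting. Mean ± SD, three experiments.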

[9] = target: T1, 5-hydroxytryptamine receptor 1A; assay: Agonist activity at 5HT1A receptor in CRL:CD(SD)BR-COBS rat hippocampus assessed as increase in [35S]GTPgammaS binding; assay type: functional, tissue-based
Procedure, shortened: as §1, with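 “filtration.” for “filtration. EC50 and Emax (vs 5-HT) came from curve fitting.”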

Compound | Ratio Ki [1] | Ki [2] [nM] | Ki [3] [nM] | Ki [4] [nM] | Ki [5] [nM] | Ki [6] [nM] | Ki [7] [nM] | Emax [8] [%] | EC50 [9] [nM]
O=[N+]([O-])c1ccccc1N1CCN(CCCSc2nc3ccccc3[nH]2)CC1 | 4.66 | 16.6 | 77.4 | – | – | – | – | – | –
COc1ccccc1N1CCN(CCCSc2nc3ccccc3[nH]2)CC1 | 26 | 1 | 25.9 | – | – | – | – | – | –
COc1ccccc1N1CCN(CCSc2nc3ccccc3[nH]2)CC1 | 7.25 | 33.1 | 240 | – | – | – | – | – | –
O=[N+]([O-])c1ccccc1N1CCN(CCSc2nc3ccccc3[nH]2)CC1 | 4.8 | 95.2 | 457 | – | – | – | – | – | –
COc1ccccc1N1CCN(CCSc2nc3ccccc3o2)CC1 | 4.11 | 67.2 | 276 | – | – | – | – | – | –
CCc1cc2c(=O)n(N)c(SCCCN3CCN(c4ccccc4OC)CC3)nc2s1 | – | – | – | 7.4 | – | – | – | – | –
COc1ccccc1N1CCN(CCCSc2nc3ccccc3n2C)CC1 | 74 | 0.27 | 20 | – | – | – | – | – | –
O=[N+]([O-])c1ccccc1N1CCN(CCCSc2nc3ccccc3s2)CC1 | 26 | 9.6 | 249 | – | – | – | – | – | –
COc1ccccc1N1CCN(CCSc2nc3ccccc3s2)CC1 | 6.63 | 31.2 | 207 | – | – | – | – | – | –
O=[N+]([O-])c1ccccc1N1CCN(CCSc2nc3ccccc3o2)CC1 | 5.87 | 326 | 1920 | – | – | – | – | – | –
O=C1c2ccccc2S(=O)(=O)N1CCCCN1CCN(c2ncccn2)CC1 [IPSAPIRONE] | 36 | – | 200 | – | – | – | – | – | –
COc1ccccc1N1CCN(CCCCCCSc2nc3ccccc3s2)CC1 | 53 | 1.3 | 46 | – | – | – | – | – | –
c1ccc(N2CCN(CCCSc3nc4ccccc4s3)CC2)nc1 | 100 | 0.78 | 77.7 | – | 78.8 | 5630 | 462 | 33 | 204
O=[N+]([O-])c1ccccc1N1CCN(CCCSc2nc3ccccc3o2)CC1 | 9 | 14.1 | 127 | – | – | – | – | – | –
c1cnc(N2CCN(CCCSc3nc4ccccc4o3)CC2)nc1 | 111 | 14.9 | 1650 | – | – | – | – | – | –
c1cnc(N2CCN(CCCSc3nc4ccccc4s3)CC2)nc1 | 131 | 2.5 | 328 | – | 183 | > 10000 | 532 | – | –
COc1ccccc1N1CCN(CCCCSc2nc3ccccc3o2)CC1 | 830 | 0.094 | 78 | 6.6 | 298 | 1600 | 37.3 | – | –
COc1ccccc1N1CCN(CCCSc2nc3ccccc3o2)CC1 | 39 | 0.55 | 21.5 | – | – | – | – | – | –
COc1ccccc1N1CCN(CCCSc2nc3ccccc3s2)CC1 | 114 | 0.29 | 33.2 | 1.7 | 96.1 | 1280 | 25.8 | – | –
CCC1=CC2C(=O)N(N)C(SCCCN3CCN(c4ncccn4)CC3)=NC2S1 (stereo unspecified) | – | – | – | – | – | – | – | 38 | 1210
NCCc1c[nH]c2ccc(O)cc12 | – | – | – | – | – | – | – | 100 | –
c1ccc(N2CCN(CCCSc3nc4ccccc4o3)CC2)nc1 | 61 | 1.6 | 98 | – | 174 | > 10000 | 429 | – | –
COc1ccccc1N1CCN(CCCSc2nc3cc(Cl)ccc3s2)CC1 | 22 | 1 | 21.9 | – | – | – | – | – | –
O=[N+]([O-])c1ccccc1N1CCN(CCSc2nc3ccccc3s2)CC1 | > 5.87 | 1700 | > 10000 | – | – | – | – | – | –
COc1ccccc1N1CCN(CCCSc2nc3cc(Cl)ccc3o2)CC1 | 53 | 0.88 | 46.7 | – | – | – | – | – | –
COc1ccccc1N1CCN(CCCCSc2nc3ccccc3s2)CC1 | 61 | 0.27 | 16.6 | – | 106 | 2000 | 58.3 | – | –
COc1ccccc1N1CCN(CCCCCCSc2nc3ccccc3o2)CC1 | 101 | 0.52 | 52.5 | 1.3 | 207 | 922 | 46.6 | – | –
